Columns and labels:
Experiment in all cases: NCI-60 single-dose antiproliferative screen
Type in all cases: cell-based
OVCAR-3 = conditions: Homo sapiens, OVCAR-3, 48 h, read-out: growth percent
Summary of the method: (§1)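 NCI-60 protocol. Lines were grown in RPMI 1640 with 5% FBS and 2 mM L-glutamine, plated and incubated 24 h at 37 °C; time-zero plates were TCA-fixed. The test compound was dissolved in DMSO, diluted in medium with 50 μg/mL gentamicin and given once at a final 10^-5 M (DMSO control) for 48 h. Cells were fixed with cold TCA (1 h, 4 °C) and stained with 0.4% SRB in 1% acetic acid for 10 min. Dye was dissolved in 10 mM Trizma base and read at 515 nm. Growth percent was calculated from time-zero, test and control ODs.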

HT29 = conditions: Homo sapiens, HT-29, 48 h, read-out: growth percent
Summary of the method: as §1

RXF 393 = conditions: Homo sapiens, RXF 393, 48 h, read-out: growth percent
Summary of the method: as §1

NCI-H522 = conditions: Homo sapiens, NCI-H522, 48 h, read-out: growth percent
Summary of the method: as §1

NCI-H23 = conditions: Homo sapiens, NCI-H23, 48 h, read-out: growth percent
Summary of the method: as §1

ACHN = conditions: Homo sapiens, 48 h, read-out: growth percent
Summary of the method: as §1

MCF-7 = conditions: Homo sapiens, MCF7, 48 h, read-out: growth percent
Summary of the method: as §1

LOX IMVI = conditions: Homo sapiens, 48 h, read-out: growth percent
Summary of the method: as §1

NCI/ADR-RES = conditions: Homo sapiens, 48 h, read-out: growth percent
Summary of the method: as §1

CAKI-1 = conditions: Homo sapiens, CAKI-1, 48 h, read-out: growth percent
Summary of the method: as §1

UACC-62 = conditions: Homo sapiens, UACC-62, 48 h, read-out: growth percent
Summary of the method: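 Cells grown in RPMI 1640 with 5% FBS and 2 mM L-glutamine, plated and held 24 h at 37 °C; time-zero plates TCA-fixed. DMSO stocks were diluted in gentamicin-containing medium to a final 10^-5 M, with a DMSO-only control. Exposure 48 h, 5% CO2. Adherent cells TCA-fixed 1 h at 4 °C, stained with 0.4% SRB, solubilised in 10 mM Trizma base, read at 515 nm. Growth percent derived from ODtzero, ODtest and ODctrl.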

HOP-62 = conditions: Homo sapiens, HOP-62, 48 h, read-out: growth percent
Summary of the method: as §1

DU-145 = conditions: Homo sapiens, DU-145, 48 h, read-out: growth percent
Summary of the method: as §1

HCC-2998 = conditions: Homo sapiens, HCC 2998, 48 h, read-out: growth percent
Summary of the method: as §1

IGROV1 = conditions: Homo sapiens, IGROV-1, 48 h, read-out: growth percent
Summary of the method: as §1

RPMI-8226 = conditions: Homo sapiens, RPMI-8226, 48 h, read-out: growth percent
Summary of the method: as §1

786-0 = conditions: Homo sapiens, 786-0, 48 h, read-out: growth percent
Summary of the method: as §1

NCI-H322M = conditions: Homo sapiens, 48 h, read-out: growth percent
Summary of the method: as §1

NCI-H226 = conditions: Homo sapiens, NCI-H226, 48 h, read-out: growth percent
Summary of the method: as §1

SF-295 = conditions: Homo sapiens, SF-295, 48 h, read-out: growth percent
Summary of the method: as §1

Row | Compound | activity at 10 µM (OVCAR-3) [%] | activity at 10 µM (HT29) [%] | activity at 10 µM (RXF 393) [%] | activity at 10 µM (NCI-H522) [%] | activity at 10 µM (NCI-H23) [%] | activity at 10 µM (ACHN) [%] | activity at 10 µM (MCF-7) [%] | activity at 10 µM (LOX IMVI) [%] | activity at 10 µM (NCI/ADR-RES) [%] | activity at 10 µM (CAKI-1) [%] | activity at 10 µM (UACC-62) [%] | activity at 10 µM (HOP-62) [%] | activity at 10 µM (DU-145) [%] | activity at 10 µM (HCC-2998) [%] | activity at 10 µM (IGROV1) [%] | activity at 10 µM (RPMI-8226) [%] | activity at 10 µM (786-0) [%] | activity at 10 µM (NCI-H322M) [%] | activity at 10 µM (NCI-H226) [%] | activity at 10 µM (SF-295) [%]
1 | COc1cc(CNC(=O)CCCC/C=C/C(C)C)ccc1OCc1cn(-c2ccc(Cl)cc2)nn1 [14a, (E)-N-(4-((1-(4-Chlorophenyl)-1H-1,2,3-triazol-4-yl)methoxy)-3-methoxybenzyl)-8-methylnon-6-enamide] | 105 | 88.4 | 98 | 65.7 | 78.7 | 59.7 | 84.9 | 85.6 | 78.1 | 89 | 67.8 | 84 | 98.9 | 113 | 93.4 | 60.8 | 92.5 | 92.2 | 70.4 | 88.3
2 | COc1cc(CNC(=O)CCCC/C=C/C(C)C)ccc1OCc1cn(-c2cccc(Cl)c2)nn1 [14b, (E)-N-(4-((1-(3-Chlorophenyl)-1H-1,2,3-triazol-4-yl)methoxy)-3-methoxybenzyl)-8-methylnon-6-enamide] | 84.4 | 99.2 | 91 | 69.2 | 87.2 | 73 | 86.9 | 89.4 | 76.6 | 79.6 | 75 | 71.5 | 95.9 | 104 | 79.9 | 86.3 | 76.8 | 86.2 | 86.5 | 90.5
3 | COc1cc(CNC(=O)CCCC/C=C/C(C)C)ccc1OCc1cn(-c2ccccc2Cl)nn1 [14c, (E)-N-(4-((1-(2-Chlorophenyl)-1H-1,2,3-triazol-4-yl)methoxy)-3-methoxybenzyl)-8-methylnon-6-enamide] | 101 | 98.2 | 105 | 64.5 | 93.6 | 74.1 | 97.2 | 89.9 | 92 | 93.4 | 73.3 | 82 | 99.2 | 110 | 98.8 | 75.5 | 93.8 | 89.4 | 81.8 | 99.4
4 | COc1cc(CNC(=O)CCCC/C=C/C(C)C)ccc1OCc1cn(-c2ccc(Cl)c(Cl)c2)nn1 [14d, (E)-N-(4-((1-(3,4-Dichlorophenyl)-1H-1,2,3-triazol-4-yl)methoxy)-3-methoxybenzyl)-8-methylnon-6-enamide] | 92.4 | 99.4 | 101 | 69.3 | 93.2 |  | 95.3 | 87 | 91.1 | 58.3 | 75.6 | 90.4 | 86.5 | 98.1 | 104 | 78.1 | 96.3 | 93.2 | 76.6 | 94.6
5 | COc1cc(CNC(=O)CCCC/C=C/C(C)C)ccc1OCc1cn(-c2ccc(C(F)(F)F)cc2)nn1 [14g, (E)-N-(3-Methoxy-4-((1-(4-(trifluoromethyl)phenyl)-1H-1,2,3-triazol-4-yl)methoxy)benzyl)-8-methylnon-6-enamide] | 107 | 79 | 90.2 | 75.6 | 94.6 |  | 80.7 | 60.3 | 48.2 | 85.8 | 84.3 | 64.6 | 62.2 | 94.8 | 58.7 | 53.4 | 2.94 | 96.2 | 53.6 | 90.9
6 | COc1cc(CNC(=O)CCCC/C=C/C(C)C)ccc1OCc1cn(-c2ccccc2OC)nn1 [14l, (E)-N-(3-Methoxy-4-((1-(2-methoxyphenyl)-1H-1,2,3-triazol-4-yl)methoxy)benzyl)-8-methylnon-6-enamide] | 103 | 98.7 | 101 | 63.9 | 96 |  | 98.2 | 86.1 | 94.6 | 79.9 | 75.1 | 88.7 | 83.1 | 117 | 104 | 71.2 | 102 | 92.2 | 80.5 | 108
7 | COc1cc(CNC(=O)CCCC/C=C/C(C)C)ccc1OCc1cn(-c2cc(OC)c(OC)c(OC)c2)nn1 [14m, (E)-N-(3-Methoxy-4-((1-(3,4,5-trimethoxyphenyl)-1H-1,2,3-triazol-4-yl)methoxy)benzyl)-8-methylnon-6-enamide] | 103 | 87.2 | 104 | 65.2 | 90.1 |  | 102 | 94.4 | 91.7 | 79.5 | 87.8 | 90.7 | 85.4 | 91.8 | 103 | 79.4 | 108 | 89.1 | 91.4 | 105
8 | CCc1ccc(-n2cc(COc3ccc(CNC(=O)CCCC/C=C/C(C)C)cc3OC)nn2)cc1 [14o, (E)-N-(4-((1-(4-Ethylphenyl)-1H-1,2,3-triazol-4-yl)methoxy)-3-methoxybenzyl)-8-methylnon-6-enamide] | 101 | 109 | 101 | 65.9 | 89.5 |  | 102 | 89.3 | 87.7 | 77.4 | 71.4 | 94.5 | 93.8 | 99.7 | 102 | 74 | 100 | 90.5 | 76.7 | 100
